Activity calls are given as the source filed them. The rule behind the calls is not given here.
How the values were obtained:
[1] = target: T1, Tyrosine-protein phosphatase non-receptor type 11 (Homo sapiens) (UniProt Q06124); assay: Inhibition of phosphatase activity of SHP2 (unknown origin) using pNPP as a substrate at 50 uM after 10 mins by spectrophotometer analysis
T1 sequence (whole entry): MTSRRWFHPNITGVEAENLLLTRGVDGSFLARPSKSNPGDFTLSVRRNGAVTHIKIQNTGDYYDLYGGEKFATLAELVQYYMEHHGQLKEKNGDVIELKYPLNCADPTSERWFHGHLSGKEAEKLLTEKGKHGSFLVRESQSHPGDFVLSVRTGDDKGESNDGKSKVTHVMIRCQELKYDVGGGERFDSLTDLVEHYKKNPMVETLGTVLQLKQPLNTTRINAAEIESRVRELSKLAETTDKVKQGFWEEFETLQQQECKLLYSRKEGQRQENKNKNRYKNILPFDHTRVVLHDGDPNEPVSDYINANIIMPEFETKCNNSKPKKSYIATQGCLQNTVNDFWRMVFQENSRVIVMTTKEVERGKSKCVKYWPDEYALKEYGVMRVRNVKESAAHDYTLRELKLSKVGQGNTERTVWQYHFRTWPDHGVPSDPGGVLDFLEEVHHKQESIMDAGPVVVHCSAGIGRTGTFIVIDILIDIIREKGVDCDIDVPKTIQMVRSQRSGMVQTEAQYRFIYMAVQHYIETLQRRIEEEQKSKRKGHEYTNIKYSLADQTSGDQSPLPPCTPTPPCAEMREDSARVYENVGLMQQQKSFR

MDA-MB-231 [2] = assay: Cytotoxicity against human MDA-MB-231 cells by MTT assay; type: functional, cell-based
NCI-H1975 [3] = assay: Cytotoxicity against human NCI-H1975 cells by MTT assay; type: functional, cell-based
[4] = target: T2, Tyrosine-protein phosphatase non-receptor type 7 (Homo sapiens, UniProt P35236); assay: Inhibition of phosphatase activity of human HePTP using pNPP as a substrate after 10 mins by spectrophotometer analysis
T2 sequence (P35236 whole entry): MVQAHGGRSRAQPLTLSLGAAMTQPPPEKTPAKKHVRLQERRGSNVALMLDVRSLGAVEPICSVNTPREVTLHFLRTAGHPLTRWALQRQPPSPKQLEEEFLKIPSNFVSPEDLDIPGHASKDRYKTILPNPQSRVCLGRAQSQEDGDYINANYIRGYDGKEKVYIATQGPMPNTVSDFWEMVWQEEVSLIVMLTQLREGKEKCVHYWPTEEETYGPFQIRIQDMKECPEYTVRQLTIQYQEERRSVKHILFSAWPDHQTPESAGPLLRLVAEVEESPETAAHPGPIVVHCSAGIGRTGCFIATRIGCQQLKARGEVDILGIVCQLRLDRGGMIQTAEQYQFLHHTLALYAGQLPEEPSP

[5] = target: T3, Tyrosine-protein phosphatase non-receptor type 9 (Homo sapiens, UniProt P43378); assay: Inhibition of phosphatase activity of human Meg2 using pNPP as a substrate after 10 mins by spectrophotometer analysis
T3 sequence (P43378 whole entry): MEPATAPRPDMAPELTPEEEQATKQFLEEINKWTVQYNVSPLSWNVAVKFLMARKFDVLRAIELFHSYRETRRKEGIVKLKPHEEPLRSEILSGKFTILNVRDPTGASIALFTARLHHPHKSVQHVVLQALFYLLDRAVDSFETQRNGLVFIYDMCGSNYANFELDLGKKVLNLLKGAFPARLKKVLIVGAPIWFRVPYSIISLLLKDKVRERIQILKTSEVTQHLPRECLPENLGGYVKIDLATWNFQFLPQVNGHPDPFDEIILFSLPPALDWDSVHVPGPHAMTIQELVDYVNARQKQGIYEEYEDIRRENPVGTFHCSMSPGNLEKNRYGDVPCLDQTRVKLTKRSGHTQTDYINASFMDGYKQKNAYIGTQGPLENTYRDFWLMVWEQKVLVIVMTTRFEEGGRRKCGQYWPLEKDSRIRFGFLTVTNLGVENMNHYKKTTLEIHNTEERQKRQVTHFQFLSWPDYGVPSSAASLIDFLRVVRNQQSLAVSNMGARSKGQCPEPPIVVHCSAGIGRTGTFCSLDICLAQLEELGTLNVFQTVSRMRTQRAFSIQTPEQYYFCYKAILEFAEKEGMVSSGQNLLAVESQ

[6] = target: Receptor-type tyrosine-protein phosphatase beta (Homo sapiens, UniProt P23467); assay: Inhibition of phosphatase activity of human PTPbeta using pNPP as a substrate after 10 mins by spectrophotometer analysis
Sequence of Receptor-type tyrosine-protein phosphatase beta (P23467 whole entry): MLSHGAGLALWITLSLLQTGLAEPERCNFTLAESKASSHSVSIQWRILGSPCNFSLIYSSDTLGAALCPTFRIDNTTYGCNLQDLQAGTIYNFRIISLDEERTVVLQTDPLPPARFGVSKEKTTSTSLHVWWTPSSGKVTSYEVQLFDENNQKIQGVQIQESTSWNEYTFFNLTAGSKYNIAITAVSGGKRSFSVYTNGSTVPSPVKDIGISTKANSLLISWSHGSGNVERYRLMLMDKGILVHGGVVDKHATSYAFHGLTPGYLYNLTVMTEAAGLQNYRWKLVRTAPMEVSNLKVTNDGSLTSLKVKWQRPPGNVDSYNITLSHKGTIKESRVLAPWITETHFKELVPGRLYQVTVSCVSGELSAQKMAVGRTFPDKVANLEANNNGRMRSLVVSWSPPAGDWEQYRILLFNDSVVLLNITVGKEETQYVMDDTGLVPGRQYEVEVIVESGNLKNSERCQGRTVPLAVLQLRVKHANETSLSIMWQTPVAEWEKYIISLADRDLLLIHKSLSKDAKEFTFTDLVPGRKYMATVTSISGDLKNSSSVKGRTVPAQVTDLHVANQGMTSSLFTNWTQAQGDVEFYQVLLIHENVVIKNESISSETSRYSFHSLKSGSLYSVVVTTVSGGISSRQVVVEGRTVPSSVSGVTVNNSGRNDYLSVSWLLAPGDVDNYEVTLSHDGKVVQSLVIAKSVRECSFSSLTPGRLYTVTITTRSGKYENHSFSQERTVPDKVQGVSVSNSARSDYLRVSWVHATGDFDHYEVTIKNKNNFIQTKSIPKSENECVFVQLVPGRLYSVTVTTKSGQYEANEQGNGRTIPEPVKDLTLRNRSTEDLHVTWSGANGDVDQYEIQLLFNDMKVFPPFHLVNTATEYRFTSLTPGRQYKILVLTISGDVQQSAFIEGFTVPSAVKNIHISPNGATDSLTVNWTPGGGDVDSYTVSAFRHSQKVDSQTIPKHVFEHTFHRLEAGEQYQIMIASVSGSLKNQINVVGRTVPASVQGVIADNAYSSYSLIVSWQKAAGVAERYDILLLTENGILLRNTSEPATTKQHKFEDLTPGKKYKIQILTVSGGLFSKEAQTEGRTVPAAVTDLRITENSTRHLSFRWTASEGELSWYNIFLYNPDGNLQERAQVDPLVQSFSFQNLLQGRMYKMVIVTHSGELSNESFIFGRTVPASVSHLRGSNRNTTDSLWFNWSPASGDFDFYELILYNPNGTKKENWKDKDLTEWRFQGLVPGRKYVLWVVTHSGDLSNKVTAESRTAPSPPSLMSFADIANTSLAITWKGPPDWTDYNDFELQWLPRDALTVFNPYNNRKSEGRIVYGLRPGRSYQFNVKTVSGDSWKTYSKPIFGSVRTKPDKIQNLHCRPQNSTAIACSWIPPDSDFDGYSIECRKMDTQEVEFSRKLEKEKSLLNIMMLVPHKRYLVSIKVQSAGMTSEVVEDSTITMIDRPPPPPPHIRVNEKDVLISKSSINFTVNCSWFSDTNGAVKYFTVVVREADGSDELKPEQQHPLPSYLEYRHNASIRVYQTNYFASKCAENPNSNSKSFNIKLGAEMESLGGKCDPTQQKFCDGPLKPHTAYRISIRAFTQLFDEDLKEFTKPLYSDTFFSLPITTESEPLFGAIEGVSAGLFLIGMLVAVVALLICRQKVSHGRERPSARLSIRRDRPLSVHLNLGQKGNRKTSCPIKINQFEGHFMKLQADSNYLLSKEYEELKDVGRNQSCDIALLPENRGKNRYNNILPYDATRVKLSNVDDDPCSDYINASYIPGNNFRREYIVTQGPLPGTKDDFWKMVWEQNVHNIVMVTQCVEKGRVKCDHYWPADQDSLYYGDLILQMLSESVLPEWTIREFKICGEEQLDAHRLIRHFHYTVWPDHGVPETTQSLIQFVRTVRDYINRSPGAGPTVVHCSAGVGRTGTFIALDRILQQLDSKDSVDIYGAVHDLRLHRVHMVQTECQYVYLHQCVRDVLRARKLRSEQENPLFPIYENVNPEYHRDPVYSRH

[7] = target: Receptor-type tyrosine-protein phosphatase F (Homo sapiens, UniProt P10586); assay: Inhibition of phosphatase activity of human LAR using pNPP as a substrate after 10 mins by spectrophotometer analysis
[8] = target: Receptor-type tyrosine-protein phosphatase gamma (Homo sapiens, UniProt P23470); assay: Inhibition of phosphatase activity of human PTPgamma using pNPP as a substrate after 10 mins by spectrophotometer analysis
Sequence of Receptor-type tyrosine-protein phosphatase gamma (P23470 whole entry): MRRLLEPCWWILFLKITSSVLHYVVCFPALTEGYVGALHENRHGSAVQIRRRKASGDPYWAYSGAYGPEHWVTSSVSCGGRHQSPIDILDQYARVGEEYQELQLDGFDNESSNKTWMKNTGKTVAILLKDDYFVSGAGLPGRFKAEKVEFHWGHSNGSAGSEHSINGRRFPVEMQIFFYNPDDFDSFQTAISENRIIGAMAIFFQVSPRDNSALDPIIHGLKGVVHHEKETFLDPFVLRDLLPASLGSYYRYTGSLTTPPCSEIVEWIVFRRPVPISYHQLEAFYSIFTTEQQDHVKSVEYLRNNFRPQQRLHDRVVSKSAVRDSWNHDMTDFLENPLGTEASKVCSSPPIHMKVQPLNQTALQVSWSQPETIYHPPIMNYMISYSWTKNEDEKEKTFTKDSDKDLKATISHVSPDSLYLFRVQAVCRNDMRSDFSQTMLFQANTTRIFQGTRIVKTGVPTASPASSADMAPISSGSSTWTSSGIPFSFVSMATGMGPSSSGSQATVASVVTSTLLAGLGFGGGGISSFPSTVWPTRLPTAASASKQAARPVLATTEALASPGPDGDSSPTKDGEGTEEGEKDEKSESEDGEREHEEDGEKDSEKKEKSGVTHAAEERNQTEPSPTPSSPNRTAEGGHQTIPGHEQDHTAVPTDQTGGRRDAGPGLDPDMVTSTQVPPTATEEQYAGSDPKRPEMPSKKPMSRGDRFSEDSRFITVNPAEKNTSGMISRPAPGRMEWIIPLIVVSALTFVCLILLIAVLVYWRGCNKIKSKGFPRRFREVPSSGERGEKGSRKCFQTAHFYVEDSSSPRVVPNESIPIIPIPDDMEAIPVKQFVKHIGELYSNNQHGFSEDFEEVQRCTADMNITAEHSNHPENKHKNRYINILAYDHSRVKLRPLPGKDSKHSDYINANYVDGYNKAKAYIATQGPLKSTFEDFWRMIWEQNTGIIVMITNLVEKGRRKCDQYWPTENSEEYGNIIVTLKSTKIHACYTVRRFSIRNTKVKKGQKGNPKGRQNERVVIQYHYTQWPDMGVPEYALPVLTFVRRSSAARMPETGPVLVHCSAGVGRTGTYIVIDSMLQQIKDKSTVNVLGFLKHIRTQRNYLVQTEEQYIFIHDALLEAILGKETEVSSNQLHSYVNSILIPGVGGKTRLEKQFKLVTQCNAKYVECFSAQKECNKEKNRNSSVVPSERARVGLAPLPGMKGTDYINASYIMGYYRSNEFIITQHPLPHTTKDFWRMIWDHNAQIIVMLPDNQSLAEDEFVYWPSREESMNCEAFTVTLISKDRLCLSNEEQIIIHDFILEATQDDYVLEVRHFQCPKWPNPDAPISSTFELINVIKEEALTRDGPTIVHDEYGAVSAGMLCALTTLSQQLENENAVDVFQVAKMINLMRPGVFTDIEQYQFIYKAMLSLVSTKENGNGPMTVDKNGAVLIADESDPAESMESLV

[9] = target: T4, Tyrosine-protein phosphatase non-receptor type 11 (Homo sapiens, UniProt Q06124); assay: Competitive inhibition of phosphatase activity of SHP2 (unknown origin) using pNPP as a substrate Lineweaver-Burk plot analysis
T4 sequence (Q06124 whole entry): T1 sequence (whole entry)
Summary of the method: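 SHP2-catalysed hydrolysis of para-nitrophenyl phosphate measured with inhibitor at 0, 0.25, 0.5 and 0.75 μM. Inhibition mode assigned from a Lineweaver–Burk (double-reciprocal) plot.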

[10] = target: T5, Dual specificity protein phosphatase CDC14A (Homo sapiens, UniProt Q9UNH5); assay: Inhibition of phosphatase activity of human CDC14A using pNPP as a substrate after 10 mins by spectrophotometer analysis
T5 sequence (Q9UNH5 whole entry): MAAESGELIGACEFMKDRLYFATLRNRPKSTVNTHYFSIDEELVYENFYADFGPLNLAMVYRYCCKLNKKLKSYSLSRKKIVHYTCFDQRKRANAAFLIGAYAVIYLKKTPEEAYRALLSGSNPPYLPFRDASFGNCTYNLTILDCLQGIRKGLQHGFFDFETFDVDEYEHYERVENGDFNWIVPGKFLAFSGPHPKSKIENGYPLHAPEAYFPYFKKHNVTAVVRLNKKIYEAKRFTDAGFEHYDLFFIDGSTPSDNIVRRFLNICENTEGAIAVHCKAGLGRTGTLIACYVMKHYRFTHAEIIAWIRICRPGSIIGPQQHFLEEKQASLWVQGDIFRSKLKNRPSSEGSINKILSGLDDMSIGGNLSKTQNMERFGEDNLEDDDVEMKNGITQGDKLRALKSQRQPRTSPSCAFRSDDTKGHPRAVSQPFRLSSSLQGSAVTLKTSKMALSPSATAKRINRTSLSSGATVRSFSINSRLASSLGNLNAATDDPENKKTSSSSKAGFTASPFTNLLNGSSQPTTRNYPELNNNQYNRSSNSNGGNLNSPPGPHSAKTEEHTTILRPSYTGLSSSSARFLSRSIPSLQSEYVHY

[11] = target: Receptor-type tyrosine-protein phosphatase alpha (Homo sapiens, UniProt P18433); assay: Inhibition of phosphatase activity of human PTPalpha using pNPP as a substrate after 10 mins by spectrophotometer analysis
Sequence of Receptor-type tyrosine-protein phosphatase alpha (P18433 whole entry): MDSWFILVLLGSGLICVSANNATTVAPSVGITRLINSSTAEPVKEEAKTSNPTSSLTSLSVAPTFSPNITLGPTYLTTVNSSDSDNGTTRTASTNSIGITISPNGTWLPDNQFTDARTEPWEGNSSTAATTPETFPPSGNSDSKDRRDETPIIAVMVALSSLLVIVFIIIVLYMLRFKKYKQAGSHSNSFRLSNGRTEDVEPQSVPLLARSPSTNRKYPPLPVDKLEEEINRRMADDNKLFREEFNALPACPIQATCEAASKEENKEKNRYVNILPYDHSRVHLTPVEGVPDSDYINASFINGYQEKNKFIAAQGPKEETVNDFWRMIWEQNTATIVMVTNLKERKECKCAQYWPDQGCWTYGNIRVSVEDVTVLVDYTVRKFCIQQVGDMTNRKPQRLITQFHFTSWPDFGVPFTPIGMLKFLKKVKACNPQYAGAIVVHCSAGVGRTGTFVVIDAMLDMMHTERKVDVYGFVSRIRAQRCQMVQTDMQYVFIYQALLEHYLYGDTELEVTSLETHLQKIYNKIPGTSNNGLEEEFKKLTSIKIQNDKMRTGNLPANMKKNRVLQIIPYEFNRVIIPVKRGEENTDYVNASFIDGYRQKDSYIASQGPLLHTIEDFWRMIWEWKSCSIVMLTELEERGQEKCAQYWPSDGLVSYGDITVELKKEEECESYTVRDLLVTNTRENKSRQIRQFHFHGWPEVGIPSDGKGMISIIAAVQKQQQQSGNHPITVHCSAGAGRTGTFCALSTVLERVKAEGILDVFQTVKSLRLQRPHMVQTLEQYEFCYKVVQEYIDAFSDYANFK

[12] = target: T6, Low molecular weight phosphotyrosine protein phosphatase (Homo sapiens, UniProt P24666); assay: Inhibition of phosphatase activity of human LMWPTP using pNPP as a substrate after 10 mins by spectrophotometer analysis
T6 sequence (P24666 whole entry): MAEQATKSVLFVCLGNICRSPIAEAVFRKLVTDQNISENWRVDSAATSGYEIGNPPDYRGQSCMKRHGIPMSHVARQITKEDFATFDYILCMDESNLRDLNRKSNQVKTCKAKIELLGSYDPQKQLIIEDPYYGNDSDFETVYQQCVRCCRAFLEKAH

[13] = target: T1, Tyrosine-protein phosphatase non-receptor type 11 (Homo sapiens); assay: Inhibition of SHP2 in human NCI-H1975 cells assessed as increase in EGF-induced paxillin phosphorylation at Y118 at 40 uM after 60 mins relative to control
[14] = target: T7, Serine/threonine-protein phosphatase 5 (Homo sapiens, UniProt P53041); assay: Inhibition of phosphatase activity of human PP5 using pNPP as a substrate after 10 mins by spectrophotometer analysis
T7 sequence (P53041 whole entry): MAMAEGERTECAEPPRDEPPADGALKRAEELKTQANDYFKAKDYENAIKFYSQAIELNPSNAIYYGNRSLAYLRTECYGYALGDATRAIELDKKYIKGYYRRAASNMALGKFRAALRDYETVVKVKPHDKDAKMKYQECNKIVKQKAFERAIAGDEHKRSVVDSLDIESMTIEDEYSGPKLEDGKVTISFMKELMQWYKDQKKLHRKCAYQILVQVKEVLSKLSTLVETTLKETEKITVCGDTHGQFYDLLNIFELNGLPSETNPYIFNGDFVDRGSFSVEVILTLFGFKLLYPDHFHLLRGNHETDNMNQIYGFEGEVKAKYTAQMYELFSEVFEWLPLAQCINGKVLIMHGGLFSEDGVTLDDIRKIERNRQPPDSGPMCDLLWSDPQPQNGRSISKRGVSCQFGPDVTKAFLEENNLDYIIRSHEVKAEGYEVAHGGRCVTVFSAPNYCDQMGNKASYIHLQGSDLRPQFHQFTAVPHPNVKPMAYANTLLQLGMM

[15] = target: T8, Tyrosine-protein phosphatase non-receptor type 22 (Homo sapiens, UniProt Q9Y2R2); assay: Inhibition of phosphatase activity of human LYP using pNPP as a substrate after 10 mins by spectrophotometer analysis
T8 sequence (Q9Y2R2 whole entry): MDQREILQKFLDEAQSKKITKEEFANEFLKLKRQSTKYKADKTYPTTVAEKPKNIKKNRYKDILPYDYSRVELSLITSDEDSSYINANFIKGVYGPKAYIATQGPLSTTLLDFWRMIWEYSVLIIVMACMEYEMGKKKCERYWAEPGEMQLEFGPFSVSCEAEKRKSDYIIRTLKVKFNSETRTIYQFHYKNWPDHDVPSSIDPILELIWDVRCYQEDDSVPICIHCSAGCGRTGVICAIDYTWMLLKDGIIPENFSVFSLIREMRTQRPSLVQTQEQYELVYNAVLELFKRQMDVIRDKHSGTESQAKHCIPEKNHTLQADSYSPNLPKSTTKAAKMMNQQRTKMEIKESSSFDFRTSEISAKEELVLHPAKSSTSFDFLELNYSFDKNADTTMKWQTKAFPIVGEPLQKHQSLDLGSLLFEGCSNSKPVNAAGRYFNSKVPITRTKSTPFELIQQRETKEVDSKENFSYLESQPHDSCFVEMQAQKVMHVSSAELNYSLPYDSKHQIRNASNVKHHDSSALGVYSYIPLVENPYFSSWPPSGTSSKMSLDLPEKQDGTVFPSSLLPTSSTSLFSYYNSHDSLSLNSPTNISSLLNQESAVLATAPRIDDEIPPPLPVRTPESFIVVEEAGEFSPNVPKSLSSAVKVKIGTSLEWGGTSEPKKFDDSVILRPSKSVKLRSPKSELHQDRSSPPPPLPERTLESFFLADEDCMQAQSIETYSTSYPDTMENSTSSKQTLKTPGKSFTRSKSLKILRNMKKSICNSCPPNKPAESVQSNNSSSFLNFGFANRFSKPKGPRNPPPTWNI

[16] = target: T1, Tyrosine-protein phosphatase non-receptor type 11 (Homo sapiens); assay: Inhibition of SHP2 in human NCI-H1975 cells assessed as reduction of EGF-induced ERK1/2 activation at 40 uM after 60 mins relative to control; type: cell-based
Summary of the method: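 H1975 cells were stimulated with EGF and ERK1/2 and paxillin phosphorylation was assessed by immunoblot. Band intensities were quantified, and pERK1/2/total ERK1/2 or pPaxillin(Y118)/total paxillin ratios were normalized to the reference. Blots are representative of at least two independent experiments, with quantified values given as mean ± SD.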

[17] = target: Receptor-type tyrosine-protein phosphatase epsilon (Homo sapiens, UniProt P23469); assay: Inhibition of phosphatase activity of human PTPepsilon using pNPP as a substrate after 10 mins by spectrophotometer analysis
Sequence of Receptor-type tyrosine-protein phosphatase epsilon (P23469 whole entry): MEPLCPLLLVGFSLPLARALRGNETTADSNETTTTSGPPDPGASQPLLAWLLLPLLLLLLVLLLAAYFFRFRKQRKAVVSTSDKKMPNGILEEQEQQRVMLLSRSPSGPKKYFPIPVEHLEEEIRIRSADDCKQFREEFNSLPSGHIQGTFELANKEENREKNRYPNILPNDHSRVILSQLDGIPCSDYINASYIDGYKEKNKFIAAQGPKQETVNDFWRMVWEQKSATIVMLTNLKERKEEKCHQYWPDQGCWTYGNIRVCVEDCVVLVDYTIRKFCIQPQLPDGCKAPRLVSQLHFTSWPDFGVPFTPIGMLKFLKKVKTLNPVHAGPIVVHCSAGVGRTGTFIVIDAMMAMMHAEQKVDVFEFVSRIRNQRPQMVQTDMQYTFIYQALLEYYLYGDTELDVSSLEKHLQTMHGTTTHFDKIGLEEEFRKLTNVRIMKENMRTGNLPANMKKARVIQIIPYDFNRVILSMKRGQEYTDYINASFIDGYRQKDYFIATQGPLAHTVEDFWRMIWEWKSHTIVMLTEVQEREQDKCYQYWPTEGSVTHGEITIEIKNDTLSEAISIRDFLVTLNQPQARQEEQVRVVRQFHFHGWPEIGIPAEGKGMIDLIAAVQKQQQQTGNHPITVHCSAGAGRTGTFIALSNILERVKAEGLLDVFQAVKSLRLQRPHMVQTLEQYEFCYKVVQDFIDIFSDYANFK

[18] = target: Dual specificity protein phosphatase 3 (Homo sapiens, UniProt P51452); assay: Inhibition of phosphatase activity of human VHR using pNPP as a substrate after 10 mins by spectrophotometer analysis
Sequence of Dual specificity protein phosphatase 3 (P51452 whole entry): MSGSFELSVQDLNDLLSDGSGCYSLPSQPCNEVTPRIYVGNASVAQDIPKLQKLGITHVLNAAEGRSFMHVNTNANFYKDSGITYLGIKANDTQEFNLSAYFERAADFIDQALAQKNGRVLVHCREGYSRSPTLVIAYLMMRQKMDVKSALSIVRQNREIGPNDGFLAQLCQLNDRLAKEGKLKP

SK-BR-3 = assay: Growth inhibition of human SKBR3 cells expressing ErbB2 in 3D matrigel after 5 days; type: functional, cell-based
[19] = target: Receptor-type tyrosine-protein phosphatase mu (Homo sapiens, UniProt P28827); assay: Inhibition of phosphatase activity of human PTPmu using pNPP as a substrate after 10 mins by spectrophotometer analysis
NCI-H1975 [20] = assay: Cytotoxicity against human NCI-H1975 cells at 20 to 40 uM by MTT assay; type: functional, cell-based
MDA-MB-231 [21] = assay: Cytotoxicity against human MDA-MB-231 cells at 20 to 40 uM by MTT assay; type: functional, cell-based

O=C(O)C(=O)Nc1ccc(CNC(=O)C(c2ccccc2)S(=O)(=O)O)cc1 (centres undefined)
inhibition [1]: inactive

CC(C)c1ccc(NC(=O)C(=O)Nc2ccc(NC(=O)C(c3ccccc3)S(=O)(=O)O)cc2)cc1 (centres undefined)
Activity (MDA-MB-231 [2]): Dose-dependent effect
Activity (NCI-H1975 [3]): Dose-dependent effect

O=C(O)C(=O)NCc1ccc(NC(=O)C(c2ccccc2)S(=O)(=O)O)cc1 (centres undefined)
inhibition [1]: inactive

O=C(O)C(=O)Nc1ccc(NC(=O)C(c2ccccc2)S(=O)(=O)O)cc1 (centres undefined)
inhibition [1]: inactive

O=C(Nc1ccc(I)cc1)C(=O)Nc1ccc(NC(=O)C(c2ccccc2)S(=O)(=O)O)cc1 (centres undefined)
IC50 [4]: > 50 µM
IC50 [5]: > 50 µM
IC50 [6]: > 50 µM
IC50 [7]: > 50 µM
IC50 [8]: > 50 µM
Ki [9]: 0.51 µM
IC50 [10]: > 50 µM
IC50 [11]: > 50 µM
IC50 [12]: > 50 µM
Activity (MDA-MB-231 [2]): Dose-dependent effect
fold change (FC) [13]: 1.3
IC50 [14]: > 50 µM
IC50 [15]: > 50 µM
fold change (FC) [16]: 0.6
IC50 [17]: > 50 µM
Activity (NCI-H1975 [3]): Dose-dependent effect
IC50 [18]: > 50 µM
growth inhibition (GI) (SK-BR-3): Dose-dependent effect
IC50 [19]: > 50 µM

O=C(O)C(=O)Nc1cccc(NC(=O)C(c2ccccc2)S(=O)(=O)O)c1 (centres undefined)
inhibition [1]: inactive

O=C(Nc1ccccc1)C(=O)Nc1ccc(NC(=O)C(c2ccccc2)S(=O)(=O)O)cc1 (centres undefined)
Activity (NCI-H1975 [20]): inactive
fold change (FC) [13]: 1.1
Activity (MDA-MB-231 [21]): inactive
fold change (FC) [16]: 1

O=C(Nc1ccc(NC(=O)C(c2ccccc2)S(=O)(=O)O)cc1)C(=O)Nc1ccc(-c2ccccc2)cc1 (centres undefined)
IC50 [4]: > 50 µM
IC50 [5]: > 50 µM
IC50 [6]: > 50 µM
IC50 [7]: > 50 µM
IC50 [8]: > 50 µM
IC50 [10]: > 50 µM
IC50 [11]: > 50 µM
IC50 [12]: > 50 µM
Activity (MDA-MB-231 [2]): Dose-dependent effect
IC50 [14]: > 50 µM
IC50 [15]: > 50 µM
IC50 [17]: > 50 µM
Activity (NCI-H1975 [3]): Dose-dependent effect
IC50 [18]: > 50 µM
IC50 [19]: > 50 µM
